Test results from ChEMBL document CHEMBL3621107, “Ring fusion strategy for synthesis and lead optimization of sulfur-substituted anthra[1,2-c][1,2,5]thiadiazole-6,11-dione derivatives as promising scaffold of antitumor agents” (Eur J Med Chem, 2015).

Key:
Format in all cases: functional
M14 = assay: Cytotoxicity against human M14 cells assessed as cell growth at 10 uM after 48 hrs by SRB assay relative to control; conditions: M14, 48 h, read-out: Activity
Method in brief: (§1)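 First-stage NCI-60 screen by the NCI Developmental Therapeutics Program. Each compound was tested once at a single concentration of 10 μM against the 60-cell-line panel. Growth percentage was reported for each cell line.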

OVCAR-8 = assay: Cytotoxicity against human OVCAR8 cells assessed as cell growth at 10 uM after 48 hrs by SRB assay relative to control; conditions: OVCAR-8, 48 h, read-out: Activity
Method in brief: (§2)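 First-stage NCI DTP one-dose screen against the 60 human tumour cell line panel. Compounds were tested at a single 10 μM level, and results are given as growth percentage.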

SK-OV-3 = assay: Cytotoxicity against human SKOV3 cells assessed as cell growth at 10 uM after 48 hrs by SRB assay relative to control; conditions: SK-OV-3, 48 h, read-out: Activity; method in brief: as §2
NCI-H226 = assay: Cytotoxicity against human NCI-H226 cells assessed as cell growth at 10 uM after 48 hrs by SRB assay relative to control; conditions: NCI-H226, 48 h, read-out: Activity; method in brief: as §2
COLO 205 = assay: Cytotoxicity against human COLO205 cells assessed as cell growth at 10 uM after 48 hrs by SRB assay relative to control; conditions: COLO 205, 48 h, read-out: Activity; method in brief: as §1
SF-539 = assay: Cytotoxicity against human SF539 cells assessed as cell growth at 10 uM after 48 hrs by SRB assay relative to control; conditions: SF-539, 48 h, read-out: Activity; method in brief: as §2
HCT-116 = assay: Cytotoxicity against human HCT116 cells assessed as cell growth at 10 uM after 48 hrs by SRB assay relative to control; conditions: HCT-116, 48 h, read-out: Activity; method in brief: as §1
MDA-MB-231 = assay: Cytotoxicity against human MDA-MB-231 cells assessed as cell growth at 10 uM after 48 hrs by SRB assay relative to control; conditions: MDA-MB-231, 48 h, read-out: Activity; method in brief: as §2
UACC-257 = assay: Cytotoxicity against human UACC257 cells assessed as cell growth at 10 uM after 48 hrs by SRB assay relative to control; conditions: UACC-257, 48 h, read-out: Activity
Method in brief: (§3)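 NCI-60 one-dose screen run by NCI DTP: each cell line exposed to a single 10 µM dose, and percentage growth recorded against untreated growth.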

ACHN = assay: Cytotoxicity against human ACHN cells assessed as cell growth at 10 uM after 48 hrs by SRB assay relative to control; conditions: read-out: Activity; method in brief: as §1
UO-31 = assay: Cytotoxicity against human UO31 cells assessed as cell growth at 10 uM after 48 hrs by SRB assay relative to control; conditions: UO-31, 48 h, read-out: Activity; method in brief: as §3
NCI-H23 = assay: Cytotoxicity against human NCI-H23 cells assessed as cell growth at 10 uM after 48 hrs by SRB assay relative to control; conditions: NCI-H23, 48 h, read-out: Activity; method in brief: as §2
MDA-MB-435 = assay: Cytotoxicity against human MDA-MB-435 cells assessed as cell growth at 10 uM after 48 hrs by SRB assay relative to control; conditions: MDA-MB-435, 48 h, read-out: Activity; method in brief: as §2
TK-10 = assay: Cytotoxicity against human TK10 cells assessed as cell growth at 10 uM after 48 hrs by SRB assay relative to control; conditions: TK-10, 48 h, read-out: Activity; method in brief: as §3
LOX IMVI = assay: Cytotoxicity against human LOXIMVI cells assessed as cell growth at 10 uM after 48 hrs by SRB assay relative to control; conditions: read-out: Activity; method in brief: as §1
A549 = assay: Cytotoxicity against human A549 cells assessed as cell growth at 10 uM after 48 hrs by SRB assay relative to control; conditions: A549, 48 h, read-out: Activity; method in brief: as §1
SNB-75 = assay: Cytotoxicity against human SNB75 cells assessed as cell growth at 10 uM after 48 hrs by SRB assay relative to control; conditions: SNB-75, 48 h, read-out: Activity; method in brief: as §3
SK-MEL-2 = assay: Cytotoxicity against human SK-MEL-2 cells assessed as cell growth at 10 uM after 48 hrs by SRB assay relative to control; conditions: SK-MEL-2, 48 h, read-out: Activity; method in brief: as §2
SK-MEL-5 = assay: Cytotoxicity against human SK-MEL-5 cells assessed as cell growth at 10 uM after 48 hrs by SRB assay relative to control; conditions: SK-MEL-5, 48 h, read-out: Activity; method in brief: as §2
RXF 393 = assay: Cytotoxicity against human RXF393 cells assessed as cell growth at 10 uM after 48 hrs by SRB assay relative to control; conditions: RXF 393, 48 h, read-out: Activity; method in brief: as §2
HCT-15 = assay: Cytotoxicity against human HCT15 cells assessed as cell growth at 10 uM after 48 hrs by SRB assay relative to control; conditions: HCT-15, 48 h, read-out: Activity; method in brief: as §1
T47D = assay: Cytotoxicity against human T47D cells assessed as cell growth at 10 uM after 48 hrs by SRB assay relative to control; conditions: read-out: Activity; method in brief: as §3
NCI-H522 = assay: Cytotoxicity against human NCI-H522 cells assessed as cell growth at 10 uM after 48 hrs by SRB assay relative to control; conditions: NCI-H522, 48 h, read-out: Activity; method in brief: as §2
SF-268 = assay: Cytotoxicity against human SF268 cells assessed as cell growth at 10 uM after 48 hrs by SRB assay relative to control; conditions: SF-268, 48 h, read-out: Activity; method in brief: as §2
NCI-H460 = assay: Cytotoxicity against human NCI-H460 cells assessed as cell growth at 10 uM after 48 hrs by SRB assay relative to control; conditions: NCI-H460, 48 h, read-out: Activity; method in brief: as §2
DU-145 = assay: Cytotoxicity against human DU145 cells assessed as cell growth at 10 uM after 48 hrs by SRB assay relative to control; conditions: DU-145, 48 h, read-out: Activity; method in brief: as §1
[1] = Cytotoxicity against human Hs578T cells assessed as cell growth at 10 uM after 48 hrs by SRB assay relative to control; conditions: Hs-578T, read-out: Activity; method in brief: as §1
OVCAR-3 = assay: Cytotoxicity against human OVCAR3 cells assessed as cell growth at 10 uM after 48 hrs by SRB assay relative to control; conditions: OVCAR-3, 48 h, read-out: Activity; method in brief: as §2
K562 = assay: Cytotoxicity against human K562 cells assessed as cell growth at 10 uM after 48 hrs by SRB assay relative to control; conditions: K562, 48 h, read-out: Activity; method in brief: as §1
SF-295 = assay: Cytotoxicity against human SF295 cells assessed as cell growth at 10 uM after 48 hrs by SRB assay relative to control; conditions: SF-295, 48 h, read-out: Activity; method in brief: as §2

SMILES	growth at 10 µM (M14)	growth at 10 µM (OVCAR-8)	growth at 10 µM (NCI-H226)	growth at 10 µM (COLO 205)	growth at 10 µM (SF-539)	growth at 10 µM (HCT-116)	growth at 10 µM (MDA-MB-231)	growth at 10 µM (UACC-257)	growth at 10 µM (ACHN)	growth at 10 µM (UO-31)	growth at 10 µM (NCI-H23)	growth at 10 µM (MDA-MB-435)	growth at 10 µM (TK-10)	growth at 10 µM (LOX IMVI)	growth at 10 µM (A549)	growth at 10 µM (SNB-75)	growth at 10 µM (SK-MEL-2)	growth at 10 µM (SK-MEL-5)	growth at 10 µM (RXF 393)	growth at 10 µM (HCT-15)	also measured
CCOc1cccc(Sc2cc3c(c4nsnc24)C(=O)c2ccccc2C3=O)c1	104%	112%	90.5%	106%	93.7%	101%	101%	126%	103%	76.7%	94.1%	106%	125%	84.1%	111%	77.2%	103%	107%	118%	103%	growth at 10 µM (SK-OV-3): 99.4%; growth at 10 µM (T47D): 86.5%; growth at 10 µM (NCI-H522): 98.2%
CC(C)Sc1cc2c(c3nsnc13)C(=O)c1ccccc1C2=O	-31.5%	-22.6%	10.2%	102%	-47%	-36.7%	-35.9%	-91.7%	0.8%	-28.4%	-42.2%	-79.3%	30.3%	-21.6%	-8.14%	9.12%	-55.6%	-99.2%	13.6%	15.3%	growth at 10 µM (SF-268): 7.06%; growth at 10 µM (NCI-H460): 4.92%; growth at 10 µM (DU-145): 6.66%; growth at 10 µM [1]: -9.16%; growth at 10 µM (OVCAR-3): -60.3%; growth at 10 µM (K562): -26.2%; growth at 10 µM (SF-295): -16.6%; growth at 10 µM (T47D): -24.4%; growth at 10 µM (NCI-H522): -59.5%
